Measurements as given in ChEMBL document CHEMBL1145564, “Discovery of N-[(3R,5R)-1-azabicyclo[3.2.1]oct-3-yl]furo[2,3-c]pyridine-5-carboxamide as an agonist of the alpha7 nicotinic acetylcholine receptor: in vitro and in vivo activity” (Bioorg Med Chem Lett, 2008).
Active and inactive are the calls of the source. The calls are words filed in the database; no cut-off is given here.

Tests used:
[1] = biological target: Muscarinic acetylcholine receptor M3 (Homo sapiens) (UniProt P20309); experiment: Displacement of [3H]DAMP from human muscarinic M3 receptor expressed in CHO cells at 10 uM; type: cell-based
Chain of Muscarinic acetylcholine receptor M3 (Homo sapiens) (P20309 whole entry, looked up): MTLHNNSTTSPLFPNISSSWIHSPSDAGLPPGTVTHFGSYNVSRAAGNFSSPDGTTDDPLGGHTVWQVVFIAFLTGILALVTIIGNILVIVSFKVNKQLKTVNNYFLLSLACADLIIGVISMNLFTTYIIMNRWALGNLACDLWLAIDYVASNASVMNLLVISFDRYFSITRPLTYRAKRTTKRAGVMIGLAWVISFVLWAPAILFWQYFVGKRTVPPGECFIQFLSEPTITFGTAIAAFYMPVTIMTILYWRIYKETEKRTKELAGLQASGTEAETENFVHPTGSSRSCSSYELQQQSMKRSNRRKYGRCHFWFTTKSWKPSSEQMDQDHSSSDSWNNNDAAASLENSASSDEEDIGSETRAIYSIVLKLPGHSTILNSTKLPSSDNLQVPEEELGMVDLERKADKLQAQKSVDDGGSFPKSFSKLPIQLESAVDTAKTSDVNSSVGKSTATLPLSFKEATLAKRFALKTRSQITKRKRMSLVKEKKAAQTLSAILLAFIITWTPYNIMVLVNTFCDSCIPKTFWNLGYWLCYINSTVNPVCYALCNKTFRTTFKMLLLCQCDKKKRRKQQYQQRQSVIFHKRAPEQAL
Outline: (§1)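 Human muscarinic receptors in transfected CHO cells; radioligands [3H]pirenzepine (M1), [3H]AF-DX 384 (M2), [3H]DAMP (M3); percent block at 10 µM.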

[2] = biological target: hERG (KCNH2) (Homo sapiens, UniProt Q12809); experiment: Inhibition of human ERG expressed in HEK293 cells at 20 uM; type: cell-based; conditions: HEK293 cells that express hERG
Chain of hERG (KCNH2) (Q12809 whole entry): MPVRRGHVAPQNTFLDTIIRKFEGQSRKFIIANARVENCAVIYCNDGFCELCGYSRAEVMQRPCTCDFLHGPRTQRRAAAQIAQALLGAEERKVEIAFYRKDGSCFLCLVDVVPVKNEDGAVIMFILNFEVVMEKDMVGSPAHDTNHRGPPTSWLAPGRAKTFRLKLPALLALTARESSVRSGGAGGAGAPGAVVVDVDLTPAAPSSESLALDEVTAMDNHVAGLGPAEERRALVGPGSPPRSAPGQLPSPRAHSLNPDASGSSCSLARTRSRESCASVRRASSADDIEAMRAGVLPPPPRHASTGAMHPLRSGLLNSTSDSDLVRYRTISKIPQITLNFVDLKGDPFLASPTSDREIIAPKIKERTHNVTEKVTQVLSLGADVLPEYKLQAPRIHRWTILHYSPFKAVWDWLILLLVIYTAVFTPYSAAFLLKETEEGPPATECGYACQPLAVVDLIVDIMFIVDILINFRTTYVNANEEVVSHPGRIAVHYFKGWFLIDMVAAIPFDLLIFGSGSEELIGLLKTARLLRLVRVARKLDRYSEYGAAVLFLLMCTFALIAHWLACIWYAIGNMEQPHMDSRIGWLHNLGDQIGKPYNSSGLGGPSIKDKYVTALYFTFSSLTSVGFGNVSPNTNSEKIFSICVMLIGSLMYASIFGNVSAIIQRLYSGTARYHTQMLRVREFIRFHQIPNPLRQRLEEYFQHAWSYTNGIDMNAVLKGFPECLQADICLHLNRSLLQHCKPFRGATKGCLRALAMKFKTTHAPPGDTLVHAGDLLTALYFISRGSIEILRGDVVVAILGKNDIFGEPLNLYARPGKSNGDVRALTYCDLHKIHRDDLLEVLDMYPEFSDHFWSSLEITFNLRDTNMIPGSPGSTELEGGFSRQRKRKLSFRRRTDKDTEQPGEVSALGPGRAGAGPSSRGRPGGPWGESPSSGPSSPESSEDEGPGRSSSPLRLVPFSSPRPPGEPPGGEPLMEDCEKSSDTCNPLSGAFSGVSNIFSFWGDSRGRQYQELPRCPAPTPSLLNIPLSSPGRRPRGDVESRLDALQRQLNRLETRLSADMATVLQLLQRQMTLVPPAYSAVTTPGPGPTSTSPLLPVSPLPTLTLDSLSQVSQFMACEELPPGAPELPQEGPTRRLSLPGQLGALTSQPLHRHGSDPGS
Outline: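 Patch-clamp on hERG current (IKr) in HEK cells; percent inhibition at 20 µM; aqueous solubility checked by HPLC in pH 7 buffer.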

[3] = Oral bioavailability in Sprague-Dawley rat at 5 mg/kg; type: ADME, organism-based; conditions: in vivo
Outline: (§2)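 Sprague-Dawley rats given a single 5.0 mg/kg oral dose; pharmacokinetic parameters derived from plasma.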

[4] = test system: Plasma; experiment: Drug level in rat plasma at 1 mg/kg, sc; type: ADME, organism-based; parameters: dose 1 mg/kg, route subcutaneous; conditions: in vivo
Outline: (§3)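 Rats given amphetamine 1 mg/kg iv to disrupt gating, then test drug sc (0.01–1.0 mg/kg, n = 6-9). Gating is the conditioning/test EEG field potential ratio from paired tones at 0.5 Hz, monitored 30 min, expressed as % reversal. Brain and plasma levels taken about 37 min post-dose.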

[5] = test system: Rattus norvegicus; experiment: Reversal of amphetamine-induced auditory gating deficit in rat at 1 mg/kg, sc twice daily for 6 days; type: functional, organism-based; parameters: dose 1 mg/kg
Outline: (§4)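 Rats dosed sc twice daily for 6 days with drug 1 mg/kg or 0.9% saline vehicle (n = 8). On day 7, amphetamine-induced gating deficit challenged with acute drug 1 mg/kg sc; brain and plasma exposures measured.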

[6] = test system: Rattus norvegicus; experiment: Volume of distribution at steady state in Sprague-Dawley rat at 5 mg/kg, po; type: ADME, organism-based; parameters: dose 5 mg/kg, route oral; conditions: in vivo; outline: as §2
[7] = Clearance in Sprague-Dawley rat at 5 mg/kg, po; type: ADME, organism-based; parameters: dose 5 mg/kg, route oral; conditions: in vivo; outline: as §2
[8] = biological target: T1, 5-hydroxytryptamine receptor 3A (Rattus norvegicus, UniProt P35563); experiment: Binding affinity to rat 5HT3 receptor
T1 sequence (P35563 whole entry): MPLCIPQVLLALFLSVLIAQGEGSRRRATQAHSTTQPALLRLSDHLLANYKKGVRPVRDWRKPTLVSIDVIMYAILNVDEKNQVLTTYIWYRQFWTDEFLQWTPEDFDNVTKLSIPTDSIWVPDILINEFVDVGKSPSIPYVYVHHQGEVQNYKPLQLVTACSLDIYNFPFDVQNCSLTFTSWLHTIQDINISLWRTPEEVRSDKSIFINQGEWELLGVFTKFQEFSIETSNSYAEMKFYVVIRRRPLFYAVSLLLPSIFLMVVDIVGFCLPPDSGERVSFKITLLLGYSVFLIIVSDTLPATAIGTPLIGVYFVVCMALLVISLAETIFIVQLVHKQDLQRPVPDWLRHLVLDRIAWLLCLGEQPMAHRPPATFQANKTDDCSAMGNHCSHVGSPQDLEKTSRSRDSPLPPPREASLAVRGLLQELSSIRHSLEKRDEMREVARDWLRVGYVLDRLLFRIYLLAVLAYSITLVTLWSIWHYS

[9] = biological target: T2, Neuronal acetylcholine receptor subunit alpha-7 (Homo sapiens, UniProt P36544); experiment: Displacement of [3H]MLA from alpha-7 nACh receptor in human IMR32 cells; type: cell-based, IMR-32
Target sequence in this assay (P36544 whole entry): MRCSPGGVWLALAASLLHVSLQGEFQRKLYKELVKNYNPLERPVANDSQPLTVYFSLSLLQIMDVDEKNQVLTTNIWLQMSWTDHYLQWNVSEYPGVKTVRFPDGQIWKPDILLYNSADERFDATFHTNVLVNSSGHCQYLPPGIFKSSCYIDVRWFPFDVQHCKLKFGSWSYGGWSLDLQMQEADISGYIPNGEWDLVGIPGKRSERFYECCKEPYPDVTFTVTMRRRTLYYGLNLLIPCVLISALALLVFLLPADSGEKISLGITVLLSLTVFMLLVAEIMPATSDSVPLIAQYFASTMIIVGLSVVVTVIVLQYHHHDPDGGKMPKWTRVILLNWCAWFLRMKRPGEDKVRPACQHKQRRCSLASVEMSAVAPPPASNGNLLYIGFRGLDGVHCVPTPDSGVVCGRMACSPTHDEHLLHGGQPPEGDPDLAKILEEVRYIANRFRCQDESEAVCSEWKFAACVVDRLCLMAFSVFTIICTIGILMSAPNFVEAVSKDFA

[10] = Cmax in dog ECG model; type: ADME, organism-based, Canis lupus familiaris; conditions: in vivo
Outline: (§5)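 Acute dog ECG cardiovascular safety study; no-observable-adverse-effect dose set, with Cmax measured at that dose.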

[11] = test system: Plasma; experiment: Drug level in rat plasma at 0.1 mg/kg, sc; type: ADME, organism-based; parameters: dose 0.1 mg/kg, route subcutaneous; conditions: in vivo; outline: as §3
[12] = biological target: Neuronal acetylcholine receptor; alpha4/beta2 (Rattus norvegicus) (UniProt P09483+P12390); experiment: Displacement of [3H][…] from alpha-4-beta-2 nACh receptor in rat brain at 1 uM; type: tissue-based
Outline: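 Rat brain homogenate binding using [3H][…]; percent block at 1 µM.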

[13] = Ratio of drug level in brain to plasma in mouse at 10 mg/kg after 60 min; type: ADME, organism-based; parameters: dose 10 mg/kg
Outline: (§6)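 Mouse brain uptake: brain and plasma concentrations after a 10 mg/kg dose, ratio taken at 5 and 60 min.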

[14] = biological target: T3, Muscarinic acetylcholine receptor M1 (Homo sapiens) (UniProt P11229); experiment: Displacement of [3H]pirenzepine from human muscarinic M1 receptor expressed in CHO cells at 10 uM; type: cell-based; outline: as §1
T3 sequence (whole entry): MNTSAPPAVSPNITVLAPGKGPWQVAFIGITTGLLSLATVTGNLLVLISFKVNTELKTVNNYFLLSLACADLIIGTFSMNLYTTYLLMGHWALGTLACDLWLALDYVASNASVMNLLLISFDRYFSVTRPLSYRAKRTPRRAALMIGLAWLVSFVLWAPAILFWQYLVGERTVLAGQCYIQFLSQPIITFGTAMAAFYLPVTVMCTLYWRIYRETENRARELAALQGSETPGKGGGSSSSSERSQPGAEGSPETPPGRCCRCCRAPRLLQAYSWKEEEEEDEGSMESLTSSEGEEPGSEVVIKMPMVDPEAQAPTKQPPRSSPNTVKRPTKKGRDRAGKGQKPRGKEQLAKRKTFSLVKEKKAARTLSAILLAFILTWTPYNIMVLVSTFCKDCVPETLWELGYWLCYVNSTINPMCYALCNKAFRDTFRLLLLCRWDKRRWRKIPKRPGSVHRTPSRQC

[15] = Drug level in rat brain at 1 mg/kg, sc twice daily for 6 days; type: ADME, organism-based; parameters: dose 1 mg/kg, route subcutaneous; conditions: read-out: Drug uptake; outline: as §4
[16] = test system: Brain; experiment: Drug level in rat brain at 0.1 mg/kg, sc; type: ADME, organism-based; parameters: dose 0.1 mg/kg, route subcutaneous; conditions: in vivo; outline: as §3
[17] = Drug level in rat plasma at 1 mg/kg, sc twice daily for 6 days; type: ADME, organism-based; parameters: dose 1 mg/kg, route subcutaneous; outline: as §4
[18] = Ratio of drug level in brain to plasma in mouse at 10 mg/kg after 5 mins; type: ADME, organism-based; parameters: dose 10 mg/kg; outline: as §6
[19] = biological target: T4, Muscarinic acetylcholine receptor M2 (Homo sapiens) (UniProt P08172); experiment: Displacement of [3H]AF-DX384 from human muscarinic M2 receptor expressed in CHO cells at 10 uM; type: cell-based; outline: as §1
T4 sequence (whole entry): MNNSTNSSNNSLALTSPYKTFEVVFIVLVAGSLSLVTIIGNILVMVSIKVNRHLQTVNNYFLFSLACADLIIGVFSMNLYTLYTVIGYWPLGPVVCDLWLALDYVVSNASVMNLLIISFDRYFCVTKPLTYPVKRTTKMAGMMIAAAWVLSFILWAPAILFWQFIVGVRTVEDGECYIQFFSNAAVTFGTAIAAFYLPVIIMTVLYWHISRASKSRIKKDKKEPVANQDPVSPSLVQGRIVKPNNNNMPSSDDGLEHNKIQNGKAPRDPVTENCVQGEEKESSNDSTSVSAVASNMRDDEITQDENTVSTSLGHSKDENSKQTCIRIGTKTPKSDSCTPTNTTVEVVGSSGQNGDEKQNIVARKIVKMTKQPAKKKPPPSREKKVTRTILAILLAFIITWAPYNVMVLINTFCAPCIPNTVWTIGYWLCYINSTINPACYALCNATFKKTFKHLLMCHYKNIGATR

[20] = Apparent permeability from apical to basolateral side in dog MDCK cells; type: ADME, cell-based, Canis lupus familiaris
Outline: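 MDCK monolayer permeability measured apical to basolateral, expressed as Papp (x10^-6 cm/s).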

[21] = Toxicity in dog ECG model assessed as drug level causing no observable adverse effects; type: organism-based, Canis lupus familiaris; conditions: in vivo, read-out: Activity; outline: as §5
[22] = biological target: T2, Neuronal acetylcholine receptor subunit alpha-7; experiment: Agonist activity at alpha7-5HT3 chimera expressed in human SH-EP1 cells by FLIPR assay; type: functional, cell-based
Target sequence in this assay (P36544 23-502 limits assumed): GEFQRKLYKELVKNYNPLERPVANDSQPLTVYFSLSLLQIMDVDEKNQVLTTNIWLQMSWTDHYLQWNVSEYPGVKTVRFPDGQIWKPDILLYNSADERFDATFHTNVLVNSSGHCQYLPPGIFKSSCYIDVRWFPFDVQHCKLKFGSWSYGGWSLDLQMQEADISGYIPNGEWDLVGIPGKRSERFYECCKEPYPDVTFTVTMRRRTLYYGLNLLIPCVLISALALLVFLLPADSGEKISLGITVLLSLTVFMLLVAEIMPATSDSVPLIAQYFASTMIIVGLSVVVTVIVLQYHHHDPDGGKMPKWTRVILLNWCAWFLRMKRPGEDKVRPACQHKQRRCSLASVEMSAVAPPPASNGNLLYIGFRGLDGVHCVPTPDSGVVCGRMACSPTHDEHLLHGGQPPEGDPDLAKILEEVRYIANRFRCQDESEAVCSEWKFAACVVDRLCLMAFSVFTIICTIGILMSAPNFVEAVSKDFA

[23] = test system: Brain; experiment: Drug level in rat brain at 0.01 mg/kg, sc; type: ADME, organism-based; parameters: dose 0.01 mg/kg, route subcutaneous; conditions: in vivo, read-out: Drug uptake; outline: as §3
[24] = Drug level in rat plasma at 0.24 mg/kg, iv after 30 mins; type: ADME, organism-based; parameters: dose 0.24 mg/kg, route intravenous
[25] = test system: Rattus norvegicus; experiment: Reversal of amphetamine-induced auditory gating deficit in sc dosed rat auditory sensory gating model; type: functional; outline: as §3
[26] = test system: Plasma; experiment: Drug level in rat plasma at 0.01 mg/kg, sc; type: ADME, organism-based; parameters: dose 0.01 mg/kg, route subcutaneous; conditions: in vivo; outline: as §3
[27] = Metabolic stability in human liver microsomes assessed as half life; type: ADME, Microsome
[28] = biological target: Neuronal acetylcholine receptor subunit alpha-7 (Rattus norvegicus, UniProt Q05941); experiment: Displacement of [3H]MLA from alpha-7 nACh receptor in rat brain; type: tissue-based
Chain of Neuronal acetylcholine receptor subunit alpha-7 (Rattus norvegicus, UniProt Q05941) (Q05941 whole entry): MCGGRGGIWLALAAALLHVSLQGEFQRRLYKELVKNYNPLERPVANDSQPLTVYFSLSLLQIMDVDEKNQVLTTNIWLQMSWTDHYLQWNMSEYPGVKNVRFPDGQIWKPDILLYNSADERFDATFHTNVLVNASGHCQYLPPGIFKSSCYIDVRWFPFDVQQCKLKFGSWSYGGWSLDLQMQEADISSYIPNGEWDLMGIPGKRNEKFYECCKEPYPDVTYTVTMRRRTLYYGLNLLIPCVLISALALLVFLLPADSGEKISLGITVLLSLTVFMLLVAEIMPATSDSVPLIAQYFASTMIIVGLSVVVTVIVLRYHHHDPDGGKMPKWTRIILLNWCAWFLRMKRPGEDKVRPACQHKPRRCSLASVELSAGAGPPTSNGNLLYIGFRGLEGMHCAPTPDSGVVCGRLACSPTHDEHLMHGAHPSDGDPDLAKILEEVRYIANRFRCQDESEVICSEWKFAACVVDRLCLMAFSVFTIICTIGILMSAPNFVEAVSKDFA
Outline: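 Rat brain homogenate binding with [3H]MLA; individual Ki values, mean ± SEM reported when more than 3 measurements.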

[29] = test system: Brain; experiment: Drug level in rat brain at 1 mg/kg, sc; type: ADME, organism-based; parameters: dose 1 mg/kg, route subcutaneous; conditions: in vivo, read-out: Drug uptake; outline: as §3
[30] = Half life in Sprague-Dawley rat at 5 mg/kg, po; type: ADME, organism-based; parameters: dose 5 mg/kg, route oral; conditions: in vivo; outline: as §2
[31] = Metabolic stability in rat liver microsomes assessed as hepatic extraction ratio after 30 mins; type: ADME, Microsome
Outline: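 Rat liver microsome incubation; stability reported as fraction of compound remaining after 30 min relative to t0 concentration.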

[32] = test system: Rattus norvegicus; experiment: Reversal of amphetamine-induced auditory gating deficit in iv dosed rat auditory sensory gating model; conditions: read-out: MED
[33] = test system: Plasma; experiment: Fraction unbound in human plasma at 0.100 ug/mL; type: ADME, cell-free
Outline: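 Human plasma protein binding as fraction unbound, measured at drug concentration 0.100 µg/mL.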

O=C(N[C@@H]1C[C@H]2CCN(C2)C1)c1cc2ccoc2cn1
Activity [1]: 15%
inhibition at 20 µM [2]: 25%
bioavailability [3]: 40%
concentration [4]: 1100 nM
Activity [5]: Active
Vdss [6]: 2.4 L/kg
CL/F [7]: 72 mL/min/kg
Ki [8]: 350 nM
Ki [9]: 9 nM
Cmax [10]: 22000 nM
concentration [11]: 60 nM
Activity [12]: < 1%
Kp at 1 h [13]: 1.88
Activity [14]: 16%
concentration at 144 h [15]: 350 nM
concentration [16]: 47 nM
concentration at 144 h [17]: 490 nM
Kp at 5 min [18]: 1.52
Activity [19]: 25%
Papp A→B [20]: 21 ×10⁻⁶ cm/s
NOAEL [21]: 40 mg/kg
EC50 [22]: 46 nM
concentration [23]: 5.3 nM
concentration at 0.5 h [24]: 130 nM
Activity [25]: Dose-dependent effect
minimal effective dose ([25]; read-out: MED): 0.1 mg/kg
concentration [26]: 12 nM
half-life [27]: > 120 min
Ki [28]: 2.9 nM
concentration [29]: 1200 nM
half-life [30]: 48 min

O=C(N[C@@H]1C[C@H]2CCN(C2)C1)c1ccc2ncsc2c1
Kp at 1 h [13]: 0.33
Kp at 5 min [18]: 0.02
Papp A→B [20]: 0.2 ×10⁻⁶ cm/s
EC50 [22]: 182 nM
hepatic extraction ratio at 0.5 h [31]: < 0.27
Ki [28]: 21 nM

O=C(N[C@@H]1C[C@H]2CCN(C2)C1)c1ccc2c(c1)OCCO2
EC50 [22]: 430 nM
hepatic extraction ratio at 0.5 h [31]: 0.74
Ki [28]: 29 nM

O=C(N[C@@H]1C[C@H]2CCN(C2)C1)c1ccc2occc2c1
Kp at 1 h [13]: 1.15
Kp at 5 min [18]: 0.27
Papp A→B [20]: 3.8 ×10⁻⁶ cm/s
EC50 [22]: 81 nM
hepatic extraction ratio at 0.5 h [31]: < 0.27
Ki [28]: 6.2 nM

O=C(N[C@@H]1C[C@H]2CCN(C2)C1)c1ccc(Cl)cc1
EC50 [22]: 190 nM
hepatic extraction ratio at 0.5 h [31]: 0.37

O=C(N[C@H]1CN2CCC1CC2)c1ccc(Cl)cc1 [PNU-282987]
EC50 [22]: 128 nM
hepatic extraction ratio at 0.5 h [31]: < 0.27

O=C(N[C@@H]1C[C@H]2CCN(C2)C1)c1cc2cccn2cn1
EC50 [22]: 129 nM
hepatic extraction ratio at 0.5 h [31]: 0.86
Ki [28]: 14 nM

O=C(N[C@@H]1C[C@H]2CCN(C2)C1)c1cc2sccc2cn1
EC50 [22]: 70 nM
hepatic extraction ratio at 0.5 h [31]: 0.71
Ki [28]: 7 nM

O=C(N[C@H]1CN2CCC1CC2)c1cc2ccoc2cn1 [PHA-543613]
Activity [1]: 33%
minimal effective dose [32]: 0.24 mg/kg
Vdss [6]: 1.8 L/kg
CL/F [7]: 33 mL/min/kg
Ki [8]: 630 nM
Cmax [10]: 3800 nM
Activity [12]: 13%
Kp at 1 h [13]: 1.5
Activity [14]: 16%
Kp at 5 min [18]: 1.5
Activity [19]: 23%
Papp A→B [20]: 34 ×10⁻⁶ cm/s
fraction unbound [33]: 0.83
half-life [27]: > 120 min
Ki [28]: 9 nM
half-life [30]: 36 min
